The target in assay [1] is Sentrin-specific protease 8 (Homo sapiens) (UniProt Q96LD8). Put plainly: human SENP8 peptidase blockers, hit retest – biochemical, luminescence, single concentration, confirmation (AID 488912;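 active means mean inhibition across replicates above about 50%, limit read from the data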). The conditions noted are these: Recombinant SENP8, Z-RLRGG-aminoluciferin luminescence, 60 min; at 12.5 µM; stronger effect = higher value.
Assay [2] has as its target Sentrin-specific protease 6 (Homo sapiens) (UniProt Q9GZR1). Put plainly: inhibition of human SENP6 catalytic domain – biochemical, luminescence, single concentration, confirmation (AID 488915). The conditions noted are these: recombinant SENP6, Z-RLRGG-aminoluciferin luminescence; at 12.5 µM; stronger effect = higher value.
Assay [3] addresses Sentrin-specific protease 7 (Homo sapiens) (UniProt Q9BQF6). Nature of the assay: human SENP7 peptidase blockers, hit retest – biochemical, luminescence, single concentration, confirmation (AID 488917). The conditions noted are these: recombinant SENP7, Z-RLRGG-aminoluciferin luminescence, 40 min; at 12.5 µM; stronger effect = higher value.
In assay [4] the target is Caspase-3 (Homo sapiens) (UniProt P42574). Put plainly: human caspase-3 activity blockade, out-of-family – biochemical, single concentration, selectivity assay for SENP inhibitor project, confirmation (AID 488918;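 active means mean inhibition above about 50%, limit read from the data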;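 further: plate controls were enzyme with DMSO for no effect and wells without caspase-3 for full effect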). The conditions noted are these: purified caspase-3, Z-DEVD-aminoluciferin luminescence, 60 min; at 12.5 µM; stronger effect = higher value.
Sequence of Caspase-3 (Homo sapiens) (P42574 28-227 limits assumed): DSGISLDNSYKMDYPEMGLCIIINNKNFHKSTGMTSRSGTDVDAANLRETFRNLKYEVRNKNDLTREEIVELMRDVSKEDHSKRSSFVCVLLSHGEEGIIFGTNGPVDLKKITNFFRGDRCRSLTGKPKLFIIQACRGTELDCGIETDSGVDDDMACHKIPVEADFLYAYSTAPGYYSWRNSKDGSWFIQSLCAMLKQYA
Assay [5] is described as follows: Ultra-Glo luciferase signal interference – biochemical, single concentration, SENP8 reaction pre-completed, artefact control for SENP inhibitor project, confirmation (AID 488919;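 active means mean inhibition above about 50% when retested at one dose, limit read from the data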;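 further: plate controls were DMSO wells with completed reaction for no effect and substrate without enzyme for full effect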). Conditions: Pre-incubated SENP8/Z-RLRGG-aminoluciferin, luciferase luminescence interference; at 12.5 µM; stronger effect = higher value.
A short description of assay [6]: PERK-eIF2a-CHOP pathway stimulators, retested – cell-based, CHO-CHOP luciferase reporter, single concentration, confirmation (AID 463112; in the data active means activation above about 33%;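 further: 0% = DMSO wells and 100% = tunicamycin 10 µg/mL wells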). The conditions noted are these: CHO-CHOP cells, CHOP-luciferase reporter luminescence; at 10 µM; stronger effect = higher value; percent of tunicamycin response, DMSO as zero. In a few lines: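 Assay system: CHO cells stably carrying a CHOP-driven luciferase reporter. Timing: 6 h compound treatment, 37 °C. Detection: luciferase luminescence measured with Steady-Glo reagent. Benchmarks: high control tunicamycin 10 µg/mL, low control DMSO.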

Assay [7] can be described thus: HIF-2a driven luciferase blockers, single dose – luminescence, 786-0 RCC cells, confirmation (AID 651580;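 active means mean inhibition across four replicates of at least 40 percent at the single tested concentration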). Conditions: HIF-2a luciferase reporter luminescence, overnight, at 18.8 µM, stronger effect = higher value. (Reporter assays use an easily measured gene product as a stand-in for the process of interest.)
A short description of assay [8]: HIF-1a luciferase reporter signal reduction – MiaPaCa-2 cells, single concentration, counter-screen for HIF-2a inhibitor project, confirmation (AID 651589;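 active means mean inhibition of the reporter signal across four replicates at the single tested dose of 50% or more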). The conditions noted are these: MiaPaCa-2 HIF-1a luciferase reporter, desferoxamine, overnight; at 18.8 µM; stronger effect = higher value.
Assay [9] addresses Tumor necrosis factor receptor superfamily member 10B (Homo sapiens) (UniProt O14763). Nature of the assay: viability loss of caspase-8 NB7 cells with TRAIL – with/without TRAIL, luminescence panel, confirmation (AID 651596; in the data active means activity above about 50%). Conditions: NB7 neuroblastoma + caspase-8, TRAIL sensitization, NB7 Caspase-8, with TRAIL, mean of runs, at 10 µM, stronger effect = higher value.
Assay in assay [10]: as above
Conditions: NB7 neuroblastoma + caspase-8, without TRAIL, NB7 Caspase-8, without TRAIL, mean of runs, at 10 µM.

Broadly, the inhibition is the drop in the measured response relative to a control, in per cent.

Structures are written as SMILES. Some of the results follow. Active and inactive are the calls of the source.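 How the source made its calls, unless noted: active means mean inhibition above about 50% in the one-dose retest (limit read from the data); inactive means the rest.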

Sequence of Sentrin-specific protease 8 (Homo sapiens) (Q96LD8 whole entry, looked up, the tested form may be a part): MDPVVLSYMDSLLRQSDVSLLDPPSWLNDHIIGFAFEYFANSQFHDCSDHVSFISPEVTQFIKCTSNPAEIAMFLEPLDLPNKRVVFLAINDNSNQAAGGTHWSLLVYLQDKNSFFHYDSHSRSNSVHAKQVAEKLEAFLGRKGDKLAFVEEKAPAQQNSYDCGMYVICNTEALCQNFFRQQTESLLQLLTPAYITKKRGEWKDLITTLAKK
Sequence of Sentrin-specific protease 6 (Homo sapiens) (Q9GZR1 628-1112 limits assumed): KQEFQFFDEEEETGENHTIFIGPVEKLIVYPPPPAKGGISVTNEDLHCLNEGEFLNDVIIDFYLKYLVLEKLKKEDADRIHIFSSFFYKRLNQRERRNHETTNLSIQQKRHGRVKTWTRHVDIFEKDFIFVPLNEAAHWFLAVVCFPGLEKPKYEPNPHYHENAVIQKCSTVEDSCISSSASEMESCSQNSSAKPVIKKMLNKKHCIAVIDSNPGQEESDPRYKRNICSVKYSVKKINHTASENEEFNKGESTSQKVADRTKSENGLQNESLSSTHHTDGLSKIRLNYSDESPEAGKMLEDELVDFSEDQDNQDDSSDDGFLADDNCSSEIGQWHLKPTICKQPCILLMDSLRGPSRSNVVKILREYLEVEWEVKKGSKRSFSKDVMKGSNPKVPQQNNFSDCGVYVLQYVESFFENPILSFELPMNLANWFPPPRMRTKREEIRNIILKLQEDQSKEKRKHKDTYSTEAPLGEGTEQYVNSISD
Sequence of Sentrin-specific protease 7 (Homo sapiens) (Q9BQF6 706-1050 limits assumed): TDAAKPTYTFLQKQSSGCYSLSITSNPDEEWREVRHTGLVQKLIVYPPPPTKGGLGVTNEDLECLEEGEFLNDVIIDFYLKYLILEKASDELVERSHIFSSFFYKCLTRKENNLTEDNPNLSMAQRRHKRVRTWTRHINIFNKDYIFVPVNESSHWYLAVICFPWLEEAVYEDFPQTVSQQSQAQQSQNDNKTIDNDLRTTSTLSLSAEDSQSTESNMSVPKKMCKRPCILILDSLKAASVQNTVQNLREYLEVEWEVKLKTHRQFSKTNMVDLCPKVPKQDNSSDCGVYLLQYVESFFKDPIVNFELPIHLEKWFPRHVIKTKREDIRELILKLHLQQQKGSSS
Sequence of Tumor necrosis factor receptor superfamily member 10B (Homo sapiens) (O14763 whole entry, looked up): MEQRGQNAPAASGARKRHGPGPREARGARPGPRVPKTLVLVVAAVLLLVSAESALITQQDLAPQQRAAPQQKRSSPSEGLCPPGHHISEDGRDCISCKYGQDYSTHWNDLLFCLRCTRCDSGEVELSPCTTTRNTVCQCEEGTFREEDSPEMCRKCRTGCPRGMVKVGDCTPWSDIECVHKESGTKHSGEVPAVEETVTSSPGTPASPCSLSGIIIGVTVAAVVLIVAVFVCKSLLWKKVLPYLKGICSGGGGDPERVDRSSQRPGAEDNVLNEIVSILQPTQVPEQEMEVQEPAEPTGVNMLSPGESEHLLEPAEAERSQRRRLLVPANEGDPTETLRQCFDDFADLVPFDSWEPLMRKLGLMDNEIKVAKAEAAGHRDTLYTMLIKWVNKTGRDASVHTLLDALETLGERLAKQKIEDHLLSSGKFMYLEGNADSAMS

Regarding `COc1ccc2nc(Nc3nc4cc5c(cc4s3)OCCO5)sc2c1`, the inhibition in assay [1] is 20.4% (inactive); in assay [2], 63% (active); in assay [3], 71.6% (active); in [4] it was 31.8% (inactive); in [5], 24.3% (inactive).
Consider `O=C(COc1ccc2oc3c(c2c1)CCCC3)Nc1ccccn1`, for which the inhibition in [1] was 4.9% (inactive); in assay [2] it was 12.8% (inactive); in assay [3] it was 11.9% (inactive); in assay [4] it was 24.7% (inactive); in assay [5] it was 4.6% (inactive).
Take `CC1=CC(C)(C)Nc2ccc(OC(=O)CN3C(=O)C4CCCCC4C3=O)cc21` (stereo unspecified): in assay [6], the activation was 68% (active). Further, the inhibition is 86.9% (active) in assay [7] and 86.2% (active) in assay [8].
Consider `O=c1[nH]c(CCl)nc2cc(-c3ccc(Cl)cc3)sc12`, for which the inhibition is 25.3% (inactive) in [1]; 45.5% (inactive) in [2]; 19.6% (inactive) in assay [3]; 28.2% (inactive) in assay [4]; 9.5% (inactive) in assay [5].
As to `O=C(Nc1ccc(OC(F)(F)F)cc1)c1ccc2c(c1)no[n+]2[O-]`, the activation in assay [6] was 24.4% (inactive). The values for the activity in assay [9] and in assay [10] were 90% and 96.8%, respectively.
On to `Cc1nonc1C(=O)N/N=C/c1ccc(O)cc1`, for which the inhibition in assay [1] is 99.5% (active); in assay [2], 101% (active); in assay [3], 103% (active); in assay [4] it was 99.4% (active); in assay [5], 66.2% (active).
With `COc1ccc(C(=O)Nc2ccccc2C(=O)N/N=C/c2ccccc2OC)cc1`, the inhibition in [1] was 4% (inactive); in assay [2] it was 43.4% (inactive); in [3] it was 52.6% (active); in [4], 83.9% (active); in [5] it was 15.2% (inactive).
On the same counts, the results for `Cc1cccc(OCC(=O)Nc2ccccc2F)c1` are 20.8% (inactive), 30.1% (inactive), 72.8% (active), 62.7% (active) and 35.2% (inactive).
On the same counts, the results for `COc1ccc(-n2ncc3c(SCC(=O)NNC(C)=O)ncnc32)cc1` are 11.5% (inactive), 48.8% (inactive), 11.2% (inactive), 51.3% (active) and 5.9% (inactive).
